ChEMBL document CHEMBL3593214, “ent-Abietane-Type and Related Seco-/Nor-diterpenoids from the Rare Chloranthaceae Plant Chloranthus sessilifolius and Their Antineuroinflammatory Activities” (J Nat Prod, 2015)

How the values were obtained:
[1] = Antineuroinflammatory activity in mouse BV2 cells assessed as inhibition of LPS-stimulated nitric oxide production preincubated for 4 hrs followed by LPS challenge measured after 24 hrs by Griess assay; type: functional, cell-based; conditions: BV-2
How it was run: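 BV-2 mouse microglia (ATCC) kept in DMEM with 1800 mg/L NaHCO3, 10% FBS and penicillin/streptomycin at 37 °C, 5% CO2. Cells were pretreated 4 h with 3.125–100 μM, then LPS 1 μg/mL for 24 h. Supernatant nitrite was measured by Griess reagent at 540 nm against a NaNO2 standard curve. IC50 is the concentration giving 50% inhibition; mean ± SD of three independent experiments.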

[2] = Cytotoxicity against mouse BV2 cells assessed as cell viability at 50 uM by MTT assay relative to control; type: cell-based, BV-2; conditions: read-out: Activity
How it was run: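 MTT colorimetric read-out on BV-2 microglia in DMEM/10% FBS at 37 °C, 5% CO2, after treatment at 50 μM. Viability is expressed as percent of untreated control cells; mean ± SD.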

| SMILES | IC50 [1] [µM] | viability at 50 µM [2] [%] |
| --- | --- | --- |
| CC(C)C1=CC(=O)[C@@]2(CC1)OC(=O)C[C@@H]1C(C)(C)[C@H](O)CC[C@]12C | > 100 | – |
| CO[C@]1(C(C)C)C=C2C(=O)C[C@@H]3C(C)(C)[C@H](O)CC[C@@]3(C)[C@@H]2CC1 | 8.3 | 96.7 |
| CC1(C)[C@H](O)CC[C@@]2(C)[C@@H]3CC[C@@](O)(C(C)(C)O)C=C3C(=O)C[C@H]12 | > 100 | – |
| CC(C)(O)c1ccc2c(c1)CC[C@@H]1C(C)(C)[C@H](O)CC[C@@]21C | 17.8 | 95.4 |
| CC(C)(O)c1ccc2c(c1)C(=O)C=C1C(C)(C)[C@H](O)CC[C@]12C | > 100 | – |
| CC(C)c1ccc2c(c1)[C@H](O)C[C@@H]1C(C)(C)[C@H](O)CC[C@@]21C | 43.9 | 94.7 |
| CC1(C)[C@H](O)CC[C@@]2(C)[C@@H]3CCC(=O)C=C3[C@@H](O)C[C@H]12 | > 100 | – |
| CC1(C)[C@H](O)CC[C@@]2(C)[C@@H]3CCC(=O)C=C3[C@H](O)C[C@H]12 | > 100 | – |

The next lines start with results.

| IC50 [1] [µM] | SMILES | viability at 50 µM [2] [%] |
| --- | --- | --- |
| > 100 | CC(C)C(=O)[C@@H]1C[C@@H]2C(=CC[C@@H]3C(C)(C)[C@H](O)CC[C@@]23C)[C@H]1O | – |
| > 100 | CC(C)C(=O)[C@H]1C[C@@H]2C(=CC[C@@H]3C(C)(C)[C@H](O)CC[C@@]23C)[C@H]1O | – |
| > 100 | CC(C)[C@]1(O)C=C2C(=O)C[C@@H]3C(C)(C)[C@H](O)CC[C@@]3(C)[C@@H]2CC1 | – |
| > 100 | CC(C)[C@]1(O)C=C2C(=O)C=C3C(C)(C)[C@H](O)CC[C@@]3(C)[C@@H]2CC1 | – |
| 37.7 | CC(C)[C@@]1(O)C=C2C(=O)C[C@@H]3C(C)(C)[C@H](O)CC[C@@]3(C)[C@@H]2C[C@H]1O | 98.4 |
| 7.4 | CC(C)[C@@]1(O)C=C2C(=O)C[C@@H]3[C@@](C)(CO)CCC[C@@]3(C)[C@@H]2CC1 | 96.8 |
| > 100 | CC(C)C(=O)CC[C@@H]1C(C=O)=C[C@@H](O)[C@@H]2C(C)(C)[C@H](O)CC[C@@]12C | – |
| > 100 | CC(C)C(=O)CC[C@@H]1CC(=O)C[C@@H]2C(C)(C)[C@H](O)CC[C@@]12C | – |
| 14.4 | CNC(=N)NCCC[C@H](N)C(=O)O [TILARGININE] | 98.5 |
